# Experimental data pooled from the literature.
# Target: Acetylcholinesterase (ACHE, Homo sapiens, UniProt P22303)
# Observed: enzyme activity
# Action: inhibitor
SMILES,method,pH,IC50 [nM]
CC(=O)O[C@H]1C[C@@H]2CC[C@@H]3[C@H](CC[C@@]4(C)[C@H]3C[C@H]([N+]3(C)CCCCC3)[C@@H]4OC(C)=O)[C@@]2(C)C[C@@H]1N1CCCCC1,,,16500
CCOP(=O)(OCC)Oc1ccc2c(C)c(Cl)c(=O)oc2c1,Ellman,,111
C=CCn1c2cc(OC(=O)CCCCCCN3CCN(Cc4ccccc4)CC3)ccc2c2ccnc(C)c21,Ellman,,286
CS(=O)(=O)n1cc(Br)c(=O)[nH]c1=O,Ellman,,111
C=CCn1c2cc(OC(=O)CCCCN3CCN(Cc4ccccc4C)CC3)ccc2c2ccnc(C)c21,Ellman,,15.7
COc1cc2c3cc1Oc1cc(ccc1O)C[C@@H]1c4c(cc(OC)c(O)c4Oc4ccc(cc4)C[C@@H]3N(C)CC2)CC[N+]1(C)C,Ellman,,57600
C[C@@H]1CCCN1CCCCOc1ccc2occc(=O)c2c1,Ellman,pH 7.4,8620
O=C(CN1C2=NCCN2c2ccccc21)c1ccc(-c2ccccc2)cc1,,,19500
C=CCn1c2cc(OC(=O)CCCCN3CCN(Cc4ccccc4)CC3)ccc2c2ccnc(C)c21,Ellman,,58.8
CC(=O)n1ccc(=O)[nH]c1=O,Ellman,,136
C=CCn1c2cc(OC(=O)CCCCN3CCN(Cc4ccccc4Cl)CC3)ccc2c2ccnc(C)c21,Ellman,,116
CC[n+]1c(-c2ccccc2)c2cc(N)ccc2c2ccc(N)cc21,Ellman,,22900
c1cc(CN2CCCCC2)cc(OCCCNc2nc3ccccc3s2)c1,,,22600
C=CCn1c2cc(OC(=O)CCCCCN3CCN(Cc4ccccc4)CC3)ccc2c2ccnc(C)c21,Ellman,,157
C#CCNc1nc(NCCCCC2CCN(Cc3ccccc3)CC2)c(C#N)c(-c2ccccc2)c1C#N,Ellman,,6
C=CCn1c2cc(OC(=O)CCCCN3CCN(Cc4cccc(C(F)(F)F)c4)CC3)ccc2c2ccnc(C)c21,Ellman,,748
CN1CCN(CCOc2ccc3occc(=O)c3c2)CC1,Ellman,pH 7.4,72900
O=c1[nH]cc(CO)c(=O)[nH]1,Ellman,,205
C=CCn1c2cc(OC(=O)CCCCN3CCN(Cc4ccc(C)cc4)CC3)ccc2c2ccnc(C)c21,Ellman,,12.6
Cc1ccc(S(=O)(=O)n2cc(Br)c(=O)[nH]c2=O)cc1,Ellman,,88
CNC(=O)Oc1cccc2c1OC(C)(C)C2,Ellman,,38
C#CCNc1nc(NCCCC2CCN(Cc3ccccc3)CC2)c(C#N)cc1C#N,Ellman,,1
